“And” between values parts separate entries of the source, which are not always exact repeats. Equal values may be shown once. Marks after values point to notes of the source that are not given here.
Experiments:
[1] = Single-dose pharmacokinetics; assay type: in vivo, human; conditions: for CL/F, Mean (SD) / Aelast%, Mean (SD) / Aelast, Mean (SD): fasted; for Aelast%, Mean (SD) / Aelast, Mean (SD): urine
Multiple-dose = assay type: in vivo, human; conditions: for AUC: AUC12, Mean (SD); for Cmax: Mean (SD); for Tmax: Median; for Ae12%, Mean (SD) / Ae12, Mean (SD): urine
STAT5 phosphorylation = assay: Inhibition of STAT5 phosphorylation in IL-2-stimulated CD3-positive lymphocytes; assay type: in vivo, human; conditions: single doses 20–200 mg, Japanese and Caucasian
[2] = test system: peripheral lymphocyte subsets; assay: Peripheral lymphocyte subsets by flow cytometry, multiple-dose study; assay type: in vivo, human; conditions: 100 mg, 72 h after twice-daily dosing on day 7
[3] = Safety: treatment-emergent adverse events, single-dose study; assay type: in vivo, human
How it was run: (§1)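 Adverse events were monitored throughout the study in subjects randomized 3:1 to test compound or placebo. Single-dose subjects were discharged on day 3 and returned on day 7; twice-daily subjects were discharged on day 10 and returned on day 13. Events were coded by System Organ Class and preferred term (MedDRA 12.1). The investigator assessed relatedness and graded severity as mild, moderate or severe.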

[4] = Safety: treatment-emergent adverse events, multiple-dose study; assay type: in vivo, human; conditions: for Alanine aminotransferase increased / Any TEAE / Aspartate aminotransferase increased / Blood creatinine phosphokinase increased / Diarrhea / Feeling abnormal / Headache / Hot flush / Malaise / Neutrophil count decreased / Rash / White blood cell count increased: Japanese
How it was run: as §1

[5] = cited from earlier work
[6] = test system: SULT2A1, nicotinamide N-methyltransferase; conditions: cited from earlier work
[7] = Caucasian, single oral dose 20 mg
[8] = Caucasian, single oral dose 60 mg
[9] = Caucasian, single oral dose 200 mg
[10] = Japanese, single oral dose 20 mg
[11] = Japanese, single oral dose 60 mg
[12] = Japanese, single oral dose 200 mg
[13] = male, human, plasma, oral, 10 mg, Japanese, 10 mg bid, Day 1
[14] = male, human, plasma, oral, 10 mg, Japanese, 10 mg bid, Day 7
[15] = male, human, plasma, oral, 30 mg, Japanese, 30 mg bid, Day 1
[16] = male, human, plasma, oral, 30 mg, Japanese, 30 mg bid, Day 7
[17] = male, human, plasma, oral, 100 mg, Japanese, 100 mg bid, Day 1
[18] = male, human, plasma, oral, 100 mg, Japanese, 100 mg bid, Day 7
[19] = Caucasian, single dose 20 mg (n = 6)
[20] = Caucasian, single dose 60 mg (n = 6)
[21] = Caucasian, single dose 200 mg (n = 6)
[22] = Japanese, single dose 20 mg (n = 6)
[23] = Japanese, single dose 60 mg (n = 6)
[24] = Japanese, single dose 200 mg (n = 6)
[25] = single- and multiple-dose studies

## NC(=O)c1cnc2[nH]ccc2c1N[C@@H]1[C@@H]2CC3C[C@H]1C[C@@](O)(C3)C2 [peficitinib, Peficitinib]
[1]; [7]
  CL/F, Mean (SD): 108.5 (30.0) L/h
  Aelast%, Mean (SD): 14.2 %dose and 14.2 (3.6) %dose
  Aelast, Mean (SD): 2.9 (0.7) mg
[1]; [8]
  CL/F, Mean (SD): 117.8 (23.6) L/h
  Aelast%, Mean (SD): 10.6 (3.6) %dose
  Aelast, Mean (SD): 6.4 (2.2) mg
[1]; [9]
  CL/F, Mean (SD): 133.1 (15.0) L/h
  Aelast%, Mean (SD): 9.9 %dose and 9.9 (1.2) %dose
  Aelast, Mean (SD): 19.8 (2.4) mg
[1]; [10]
  CL/F, Mean (SD): 78.9 (13.5) L/h
  Aelast%, Mean (SD): 16.8 %dose and 16.8 (4.1) %dose
  Aelast, Mean (SD): 3.4 (0.8) mg
[1]; [11]
  CL/F, Mean (SD): 79.8 (19.2) L/h
  Aelast%, Mean (SD): 14.8 (2.8) %dose
  Aelast, Mean (SD): 8.9 (1.7) mg
[1]; [12]
  CL/F, Mean (SD): 79.8 (8.2) L/h
  Aelast%, Mean (SD): 12.5 %dose and 12.5 (2.7) %dose
  Aelast, Mean (SD): 25.1 (5.4) mg
[1]; male, human, plasma, oral, median tmax, range, single-dose administration, both Japanese and Caucasian subjects
  Tmax: 1 to 2 h
[1]; single doses 20, 60, 200 mg
  geometric mean ratio for dose-normalized AUCinf, higher in Japanese versus Caucasian subjects: 33.8–66.4%
  geometric mean ratio for dose-normalized Cmax, higher in Japanese versus Caucasian subjects: 45.7–98.8%
[1]; single doses 20 to 200 mg
  AUCinf higher in Japanese subjects compared with Caucasian subjects: 49%
  Cmax higher in Japanese subjects compared with Caucasian subjects: 70%
[1]; single doses, dose range of 20–200 mg
  Dose proportionality of Cmax and AUCinf: demonstrated
Multiple-dose; Japanese, 10 mg bid, Day 1
  CL/F, Mean (SD): 87.7 (23.6) L/h
  Ae12%, Mean (SD): 14.9 (4.4) %dose
  Ae12, Mean (SD): 1.5 (0.4) mg
Multiple-dose; Japanese, 10 mg bid, Day 7
  CL/F, Mean (SD): 71.0 (13.6) L/h
  Ae12%, Mean (SD): 32.0 (3.4) %dose
  Ae12, Mean (SD): 3.2 (0.3) mg
Multiple-dose; Japanese, 30 mg bid, Day 1
  CL/F, Mean (SD): 83.3 (14.6) L/h
  Ae12%, Mean (SD): 15.6 (4.0) %dose
  Ae12, Mean (SD): 4.7 (1.2) mg
Multiple-dose; Japanese, 30 mg bid, Day 7
  CL/F, Mean (SD): 69.6 (13.5) L/h
  Ae12%, Mean (SD): 26.4 %dose and 26.4 (4.2) %dose
  Ae12, Mean (SD): 7.9 (1.3) mg
Multiple-dose; Japanese, 100 mg bid, Day 1
  CL/F, Mean (SD): 71.2 (8.7) L/h
  Ae12%, Mean (SD): 19.2 (2.7) %dose
  Ae12, Mean (SD): 19.2 (2.7) mg
Multiple-dose; Japanese, 100 mg bid, Day 7
  CL/F, Mean (SD): 55.7 (9.3) L/h
  Ae12%, Mean (SD): 37.7 %dose and 37.7 (9.8) %dose
  Ae12, Mean (SD): 37.7 (9.8) mg
Multiple-dose; Japanese, 10–100 mg bid
  AUC12 on day 7 higher than AUC12 after the first dose: 25–37%
  Cmax on day 7 higher than Cmax after the first dose: 13–28%
Multiple-dose; Japanese, twice-daily dosing, visual prediction
  Steady-state plasma concentrations achieved by: ≤ 3 days
Multiple-dose; male, human, plasma, oral
  half-life at 7 day: 360 to 444 min
Multiple-dose; male, human, plasma, oral, 10 mg
  half-life: 360 min
Multiple-dose; [13]
  AUC: 114 ng·h/mL
  Cmax: 28.5 ng/mL
  Tmax: 1.5 h
Multiple-dose; [14]
  AUC: 145 ng·h/mL
  Cmax: 36.4 ng/mL
  Tmax: 2.5 h
Multiple-dose; male, human, plasma, oral, 30 mg
  half-life: 366 min
Multiple-dose; [15]
  AUC: 354 ng·h/mL
  Cmax: 93.5 ng/mL
  Tmax: 2 h
Multiple-dose; [16]
  AUC: 444 ng·h/mL
  Cmax: 106 ng/mL
  Tmax: 2 h
Multiple-dose; male, human, plasma, oral, 100 mg
  half-life: 444 min
Multiple-dose; [17]
  AUC: 1340 ng·h/mL
  Cmax: 383 ng/mL
  Tmax: 2 h
Multiple-dose; [18]
  AUC: 1830 ng·h/mL
  Cmax: 483 ng/mL
  Tmax: 2 h
STAT5 phosphorylation
  Mean peak inhibition of STAT5 phosphorylation, dose dependence: increased with increasing single doses of peficitinib
[2]
  largest change: decrease in the subset of CD3+, CD45RA+ and total naïve cells: 7.50%
[3]; [19]
  Any TEAE: 0 n (%)
  Blood potassium increased: 0 n (%)
  Diarrhea: 0 n (%)
  White blood cell count increased: 0 n (%)
[3]; [20]
  Any TEAE: 1 (16.7) n (%)
  Blood potassium increased: 0 n (%)
  Diarrhea: 1 (16.7)^b n (%)
  White blood cell count increased: 0 n (%)
[3]; [21]
  Any TEAE: 0 n (%)
  Blood potassium increased: 0 n (%)
  Diarrhea: 0 n (%)
  White blood cell count increased: 0 n (%)
[3]; [22]
  Any TEAE: 1 (16.7) n (%)
  Blood potassium increased: 1 (16.7)^b n (%)
  Diarrhea: 0 n (%)
  White blood cell count increased: 0 n (%)
[3]; [23]
  Any TEAE: 2 (33.3) n (%)
  Blood potassium increased: 0 n (%)
  Diarrhea: 0 n (%)
  White blood cell count increased: 2 (33.3) n (%)
[3]; [24]
  Any TEAE: 1 (16.7) n (%)
  Blood potassium increased: 0 n (%)
  Diarrhea: 0 n (%)
  White blood cell count increased: 1 (16.7) n (%)
[4]; 10 mg bid for 7 days (n = 6)
  Alanine aminotransferase increased: 1 (16.7)^b n (%)
  Any TEAE: 2 (33.3) n (%)
  Aspartate aminotransferase increased: 1 (16.7)^b n (%)
  Blood creatinine phosphokinase increased: 1 (16.7)^b n (%)
  Diarrhea: 0 n (%)
  Feeling abnormal: 1 (16.7)^b n (%)
  Headache: 1 (16.7)^b n (%)
  Hot flush: 1 (16.7)^b n (%)
  Malaise: 0 n (%)
  Neutrophil count decreased: 0 n (%)
  Rash: 0 n (%)
  White blood cell count increased: 1 (16.7)^b n (%)
[4]; 30 mg bid for 7 days (n = 6)
  Alanine aminotransferase increased: 0 n (%)
  Any TEAE: 3 (50.0) n (%)
  Aspartate aminotransferase increased: 0 n (%)
  Blood creatinine phosphokinase increased: 0 n (%)
  Diarrhea: 1 (16.7)^b n (%)
  Feeling abnormal: 0 n (%)
  Headache: 0 n (%)
  Hot flush: 0 n (%)
  Malaise: 0 n (%)
  Neutrophil count decreased: 0 n (%)
  Rash: 1 (16.7)^b n (%)
  White blood cell count increased: 2 (33.3)^d n (%)
[4]; 100 mg bid for 7 days (n = 6)
  Alanine aminotransferase increased: 1 (16.7)^b n (%)
  Any TEAE: 4 (66.7) n (%)
  Aspartate aminotransferase increased: 0 n (%)
  Blood creatinine phosphokinase increased: 0 n (%)
  Diarrhea: 0 n (%)
  Feeling abnormal: 0 n (%)
  Headache: 0 n (%)
  Hot flush: 0 n (%)
  Malaise: 0 n (%)
  Neutrophil count decreased: 3 n (%) and 3 (50.0)^b n (%)
  Rash: 0 n (%)
  White blood cell count increased: 0 n (%)
[4]; doses up to 200 mg daily for 7 days, healthy Japanese subjects
  tolerability: well tolerated
[4]; [25]
  serious TEAEs or TEAEs resulting in discontinuation: no serious TEAEs or TEAEs resulting in discontinuation
  severity of TEAEs: mild
[4]; three subjects receiving 100 mg twice daily
  Neutrophil counts recovered by: ≤ 8 days
[5]; healthy, fasted, mainly Caucasian men, 3–30 mg ref 11
  median tmax: 1 h
[5]; multiple twice-daily dosing (30–200 mg twice daily), USA ref 11
  attainment of steady-state plasma levels by: ≤ 3 days
[5]; primarily Caucasian population in the USA, single oral doses of 30–200 mg ref 11
  cumulative amounts excreted unchanged in urine, range: 3.9 to 22.1 mg
[6]
  metabolizing enzymes: metabolized by the sulfotransferase (SULT) isoenzyme, SULT2A1, and the methyltransferase isoenzyme, nicotinamide N-methyltransferase

From publication PMC7181426 (Clinical Drug Investigation, 2020)
